Values after ≈ are worked out from the molar mass of the structure shown. Active and inactive are the calls of the source. The rule behind the calls is not given here.
What was measured:
[1] = test system: M-phase inducer phosphatase (Cdc25); experiment: Inhibition of Cdc25
Plasmodium falciparum = experiment: Antimalarial activity against chloroquine-resistant Plasmodium falciparum W2 by Picogreen dye fluorimetry; type: functional, organism-based
Procedure, shortened: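 Fluorometric growth-inhibition assay on chloroquine-resistant W2 strain, detecting parasite DNA by PicoGreen intercalation. Result expressed as IC50 in μg/mL.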

[2] = biological target: Cyclin-dependent kinase 1/cyclin B1 (Homo sapiens) (UniProt P06493+P14635); experiment: Inhibition of Cdc2/cyclin B
[3] = test system: Mycobacterium tuberculosis; experiment: Antimicrobial activity against Mycobacterium tuberculosis H37Rv at 6.25 ug/mL; type: functional, organism-based
MCF7 = experiment: Cytotoxicity against human MCF7 cells; type: functional, cell-based
HL-60(TB) = experiment: Cytotoxicity against human HL-60(TB) cells; type: functional, cell-based
CCRF-CEM = experiment: Cytotoxicity against human CCRF-CEM cells; type: functional, cell-based
MOLT-4 = experiment: Cytotoxicity against human MOLT4 cells; type: functional, cell-based
[4] = Cytotoxicity against human […] cells; type: functional, cell-based

Cyclin-dependent kinase 1/cyclin B1 (Homo sapiens), sequence (P06493 whole entry, looked up): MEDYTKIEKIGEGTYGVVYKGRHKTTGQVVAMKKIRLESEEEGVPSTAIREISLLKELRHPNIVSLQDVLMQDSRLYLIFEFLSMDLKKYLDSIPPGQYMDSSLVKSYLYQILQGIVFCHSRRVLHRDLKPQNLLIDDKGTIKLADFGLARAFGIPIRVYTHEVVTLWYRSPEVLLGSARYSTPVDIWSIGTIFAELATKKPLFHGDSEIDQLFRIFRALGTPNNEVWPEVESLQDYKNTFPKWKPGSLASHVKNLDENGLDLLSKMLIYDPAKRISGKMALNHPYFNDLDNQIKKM
Cyclin-dependent kinase 1/cyclin B1 (Homo sapiens), sequence (P14635 whole entry, looked up): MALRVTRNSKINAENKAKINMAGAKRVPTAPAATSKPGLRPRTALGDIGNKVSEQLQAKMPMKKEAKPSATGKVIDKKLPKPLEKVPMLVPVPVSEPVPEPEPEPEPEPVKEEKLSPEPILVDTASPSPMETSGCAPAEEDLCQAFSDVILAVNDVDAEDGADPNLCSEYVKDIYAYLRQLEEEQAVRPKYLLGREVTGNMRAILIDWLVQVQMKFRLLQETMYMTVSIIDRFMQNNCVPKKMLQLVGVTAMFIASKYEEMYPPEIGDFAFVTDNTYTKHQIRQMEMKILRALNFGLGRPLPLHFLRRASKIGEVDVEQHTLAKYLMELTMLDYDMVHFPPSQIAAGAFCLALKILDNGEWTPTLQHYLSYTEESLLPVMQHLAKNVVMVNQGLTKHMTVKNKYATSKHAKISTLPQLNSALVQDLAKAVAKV

With C=C1CC[C@@H](C(C)=O)[C@@H](OC(=O)/C=C/C(C)(C)O)/C=C(\C)CC[C@@H]1O the Activity [1] was “inactive”, the IC50 (Plasmodium falciparum) was 14 µg/mL (≈ 39.9 µM) and the Activity [2] was “inactive”.

In the case of C=C1CC[C@H](O)[C@@]2(C)CC[C@@H]3[C@@H](OC(=O)[C@H]3C)[C@H]12, the Activity [3] is reported as “inactive” and the IC50 (Plasmodium falciparum) is reported as 14 µg/mL (≈ 55.9 µM).

For C=C1CC[C@@H](C(C)=O)[C@@H](OC(=O)/C=C/C(C)(C)O)/C=C(\C)CCC1=O, the Activity [1] was “inactive”, the Activity [3] was “inactive” and the IC50 (Plasmodium falciparum) was 16 µg/mL (≈ 45.9 µM). For the same compound, the Activity [2] was “inactive”.

Compound C=C1CC[C@@H]2[C@H](/C=C(\C)CC[C@@H]1O)OC(=O)[C@H]2C has an IC50 (MCF7) of 82.2 µg/mL (≈ 328 µM), an IC50 (HL-60(TB)) of 51.5 µg/mL (≈ 206 µM) and an IC50 (CCRF-CEM) of 31.3 µg/mL (≈ 125 µM). It also gave an IC50 (MOLT-4) of 19.6 µg/mL (≈ 78.3 µM), an IC50 (Plasmodium falciparum) of 18 µg/mL (≈ 71.9 µM) and an IC50 [4] of 90.4 µg/mL (≈ 361 µM).

For C=C[C@@]1(C)CC[C@@H](C(C)=O)[C@@H](OC(=O)/C=C/C(C)(C)O)[C@@H]1C(=C)C, the Activity [3] was “inactive”.

Compound C=C[C@@]1(C)CCC2=C(C)C(=O)O[C@H]2[C@@H]1C(=C)C has an IC50 (Plasmodium falciparum) greater than 50 µg/mL.

For C=C1CC[C@H](O)[C@@]2(C)CC[C@@H](C(C)=O)[C@@H](OC(=O)/C=C/C(C)(C)O)[C@H]12, the Activity [3] was “inactive” and the IC50 (Plasmodium falciparum) was 10 µg/mL (≈ 28.5 µM).

Source: ChEMBL document CHEMBL1141802, “Sesquiterpenoid metabolites with antiplasmodial activity from a Caribbean gorgonian coral, Eunicea sp” (J Nat Prod, 2005)
